Data reported in ChEMBL document CHEMBL1131046, “Substituted salicylanilides as inhibitors of two-component regulatory systems in bacteria” (J Med Chem, 1998).
Values after ≈ are worked out from the molar mass of the structure shown. Active and inactive are the calls of the source. The rule behind the calls is not given here.

What was measured:
Enterococcus faecium = test: Minimum inhibitory activity against Enterococcus faecium OC3312.; assay type: functional
How it was run: (§1)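 MIC by NCCLS broth microdilution. Strains are ATCC and clinical isolates, including methicillin-resistant S. aureus.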

Staphylococcus aureus [1] = test: Minimum inhibitory activity against methicillin resistant Staphylococcus aureus (MRSA) OC2089.; assay type: functional
How it was run: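 Broth microdilution MIC following NCCLS methods for aerobically growing bacteria.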

[2] = target: T1, KinA/Spo0F (sporulation kinase A/sporulation initiation phosphotransferase F) (Bacillus subtilis (strain 168), UniProt P06628+P16497); test: Inhibition of autophosphorylation of the two-component signal transduction system kinase was measured using the KinA/Spo0F regulatory system of Bacillus subtilis.; assay type: functional
T1 sequence (P06628 whole entry): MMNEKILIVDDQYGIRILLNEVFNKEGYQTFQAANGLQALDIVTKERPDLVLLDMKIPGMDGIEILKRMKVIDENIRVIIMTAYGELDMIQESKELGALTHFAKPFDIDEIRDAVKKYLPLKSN
T1 sequence (P16497 whole entry): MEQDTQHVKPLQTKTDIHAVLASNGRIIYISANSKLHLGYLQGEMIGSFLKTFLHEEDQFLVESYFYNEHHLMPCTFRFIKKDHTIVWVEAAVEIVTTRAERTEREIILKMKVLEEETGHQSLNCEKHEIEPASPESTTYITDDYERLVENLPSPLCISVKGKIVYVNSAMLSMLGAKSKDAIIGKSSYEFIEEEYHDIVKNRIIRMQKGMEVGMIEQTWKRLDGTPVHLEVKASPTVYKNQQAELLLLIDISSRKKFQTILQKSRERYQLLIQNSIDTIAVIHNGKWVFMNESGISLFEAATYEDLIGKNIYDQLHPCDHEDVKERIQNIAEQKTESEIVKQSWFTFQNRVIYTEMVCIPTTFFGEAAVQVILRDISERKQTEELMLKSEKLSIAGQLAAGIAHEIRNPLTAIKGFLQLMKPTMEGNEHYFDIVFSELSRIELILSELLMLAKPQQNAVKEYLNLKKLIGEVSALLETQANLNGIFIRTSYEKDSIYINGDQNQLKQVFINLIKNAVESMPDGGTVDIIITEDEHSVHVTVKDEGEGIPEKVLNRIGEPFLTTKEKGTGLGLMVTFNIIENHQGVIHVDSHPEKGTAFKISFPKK

Enterococcus faecalis [3] = test: Minimum inhibitory activity against Enterococcus faecalis OC3041.; assay type: functional; how it was run: as §1
Staphylococcus aureus [4] = test: Minimum inhibitory activity against Staphylococcus aureus ATCC 29213.; assay type: functional; how it was run: as §1
Enterococcus faecalis [5] = test: Percentage of specific activity relative to untreated control at a concentration allowing 80% growth.; assay type: functional
How it was run: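 OD600 is followed every 30 min. Luciferase RLU/OD600 is measured 2 h after induction. The value is specific activity as a percentage of untreated control, taken at the compound concentration allowing 80% growth.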

Enterococcus faecalis [6] = test: Activity of the VanS/VanR TCS in Enterococcus faecalis OC3364; +{i} indicate induced overexpression of luciferase specific activity; assay type: functional, organism-based
How it was run: (§2)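 E. faecalis OC3364 (JH2-derived) carries vanR vanS and a vanH-luc fusion on separate plasmids. […] OD600 was read every 30 min. At 2 h, cells were lysed by 10 min shaking in an equal volume of Genepol X-80 mix. Luciferase RLU was read with ATP, coenzyme A and luciferin. Specific activity (RLU/OD600) was compared with an untreated control.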

Enterococcus faecalis [7] = test: Activity of the VanS/VanR TCS in Enterococcus faecalis OC3364; +{i} indicate induced over-expression of luciferase specific activity; assay type: functional, organism-based; how it was run: as §2
Staphylococcus aureus [8] = test: Minimum inhibitory activity against Staphylococcus aureus MRSA OC2089.; assay type: functional; how it was run: as §1
Enterococcus faecalis [9] = test: Activity of the VanS/VanR TCS in Enterococcus faecalis OC3364; -{i} indicate over-expression of luciferase in both strains; assay type: functional, organism-based; how it was run: as §2
Enterococcus faecalis [10] = test: Activity of the VanS/VanR TCS in Enterococcus faecalis OC3364; + indicate decrease of the luciferase specific activity relative to an untreated control; assay type: functional, organism-based
How it was run: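 Reporter assay in Enterococcus faecalis OC3364 (from JH2) carrying vanR vanS and a Φ(vanH-luc) fusion on separate plasmids. […] OD600 is read every 30 min. At 2 h cells are lysed and luciferase RLU is read with ATP, coenzyme A and luciferin. Specific activity = RLU/OD600, compared with an untreated control.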

Row | Structure (SMILES) | IC50 [2] | MIC (Enterococcus faecium) | MIC (Staphylococcus aureus [1]) | MIC (Enterococcus faecalis [3]) | MIC (Staphylococcus aureus [4]) | also measured
1 | Cc1cc(C(C#N)c2ccc(Cl)cc2)c(Cl)cc1NC(=O)c1cc(C(F)(F)F)ccc1O (stereo not drawn) | 19 µM | 1 µg/mL (≈ 2.09 µM) | 1 µg/mL (≈ 2.09 µM) | 1 µg/mL (≈ 2.09 µM) | 1 µg/mL (≈ 2.09 µM) | AG80 (Enterococcus faecalis [5]): 95%
2 | O=C(Nc1ccc(Cl)c(Cl)c1)c1cc(C(F)(F)F)cc(C(F)(F)F)c1O | 27 µM | 2 µg/mL (≈ 4.78 µM) | 1 µg/mL (≈ 2.39 µM) | 2 µg/mL (≈ 4.78 µM) | 1 µg/mL (≈ 2.39 µM) | Activity (Enterococcus faecalis [6]): Active
3 | Cc1cc(C(C#N)c2ccc(Cl)cc2)c(Cl)cc1NC(=O)c1cc(C(F)(F)F)cc(C(F)(F)F)c1O (stereo not drawn) | 9 µM | – | – | – | – | –
4 | CN[C@H](CC(C)C)C(=O)N[C@H]1C(=O)N[C@@H](CC(N)=O)C(=O)N[C@H]2C(=O)N[C@H]3C(=O)N[C@H](C(=O)N[C@H](C(=O)O)c4cc(O)cc(O)c4-c4cc3ccc4O)[C@H](O)c3ccc(c(Cl)c3)Oc3cc2cc(c3O[C@@H]2O[C@H](CO)[C@@H](O)[C@H](O)[C@H]2O[C@H]2C[C@](C)(N)[C@H](O)[C@H](C)O2)Oc2ccc(cc2Cl)[C@H]1O [VANCOMYCIN] | – | > 128 µg/mL | – | – | – | –
5 | Cc1cc(C(C#N)c2ccc(Cl)cc2)c(Cl)cc1NC(=O)c1cc(Cl)ccc1O (stereo not drawn) | > 500 µM | – | – | – | – | –
6 | COc1cc(OC)c(O)c(C(=O)Nc2cc(Cl)c(C(C#N)c3ccc(Cl)cc3)cc2C)c1 (stereo not drawn) | 250 µM | – | – | – | – | –
7 | Cc1cc(C(C#N)c2ccc(Cl)cc2)c(Cl)cc1NC(=O)c1cc(Cl)cc(Cl)c1O (stereo not drawn) | 4.8 µM | 2 µg/mL (≈ 4.17 µM) | – | 2 µg/mL (≈ 4.17 µM) | 1 µg/mL (≈ 2.08 µM) | Activity (Enterococcus faecalis [7]): Active; MIC (Staphylococcus aureus [8]): 1 µg/mL (≈ 2.08 µM)
8 | Cc1cc(C(CN)c2ccc(Cl)cc2)c(Cl)cc1NC(=O)c1cc(I)cc(I)c1O (stereo not drawn) | 86 µM | – | – | – | – | –
9 | O=C(Nc1ccc(Cl)c(C(F)(F)F)c1)c1cc(Cl)cc(Cl)c1O | 50 µM | 1 µg/mL (≈ 2.6 µM) | 0.25 µg/mL (≈ 0.65 µM) | 0.5 µg/mL (≈ 1.3 µM) | 0.5 µg/mL (≈ 1.3 µM) | Activity (Enterococcus faecalis [9]): inactive
10 | Cc1cc(C(=O)c2ccc(Cl)cc2)c(Cl)cc1NC(=O)c1cc(I)cc(I)c1O | > 500 µM | – | – | – | – | –
11 | CC(C)(C)c1ccc(NC(=O)c2cc(Cl)cc(Cl)c2O)cc1 | 67 µM | 4 µg/mL (≈ 11.8 µM) | 2 µg/mL (≈ 5.91 µM) | 8 µg/mL (≈ 23.7 µM) | 2 µg/mL (≈ 5.91 µM) | Activity (Enterococcus faecalis [9]): inactive
12 | O=C(Nc1ccccc1)c1cc(Cl)cc(Cl)c1O | > 500 µM | 32 µg/mL (≈ 113 µM) | 4 µg/mL (≈ 14.2 µM) | 64 µg/mL (≈ 227 µM) | 1 µg/mL (≈ 3.54 µM) | –
13 | O=C(Nc1ccc([N+](=O)[O-])cc1)c1cc(Cl)cc(Cl)c1O | > 500 µM | > 64 µg/mL | – | > 32 µg/mL | 4 µg/mL (≈ 12.2 µM) | MIC (Staphylococcus aureus [8]): 4 µg/mL (≈ 12.2 µM)
14 | O=C(Nc1ccc(Cl)c(Cl)c1)c1cc(I)cc(I)c1O | 21 µM | 0.5 µg/mL (≈ 0.936 µM) | 0.25 µg/mL (≈ 0.468 µM) | 0.5 µg/mL (≈ 0.936 µM) | 1 µg/mL (≈ 1.87 µM) | Activity (Enterococcus faecalis [6]): Active
15 | O=C(Nc1ccc(Cl)c(Cl)c1)c1cc(Cl)cc(Cl)c1O [3,3',4',5-TETRACHLOROSALICYLANILIDE] | – | 1 µg/mL (≈ 2.85 µM) | 0.25 µg/mL (≈ 0.712 µM) | 0.5 µg/mL (≈ 1.42 µM) | 0.5 µg/mL (≈ 1.42 µM) | Activity (Enterococcus faecalis [6]): Active
16 | Cc1cc(C(C#N)c2ccc(Cl)cc2)c(Cl)cc1NC(=O)c1cccc(O)c1O (stereo not drawn) | 2.8 µM | 16 µg/mL (≈ 37.4 µM) | – | 16 µg/mL (≈ 37.4 µM) | 16 µg/mL (≈ 37.4 µM) | Activity (Enterococcus faecalis [10]): Active; MIC (Staphylococcus aureus [8]): 16 µg/mL (≈ 37.4 µM); AG80 (Enterococcus faecalis [5]): 66%
17 | Cc1cc(C(C#N)c2ccc(Cl)cc2)c(Cl)cc1NC(=O)c1cc(I)cc(I)c1O (stereo not drawn) [CLOSANTEL] | 3.8 µM | 1 µg/mL (≈ 1.51 µM) | 1 µg/mL (≈ 1.51 µM) | 0.12 µg/mL (≈ 0.181 µM) | 2 µg/mL (≈ 3.02 µM) | AG80 (Enterococcus faecalis [5]): 100%
18 | Cc1onc(-c2ccccc2)c1C(=O)N[C@@H]1C(=O)N2[C@@H]1SC(C)(C)[C@@H]2C(=O)O [OXACILLIN] | – | > 64 µg/mL | – | 16 µg/mL (≈ 39.9 µM) | 0.25 µg/mL (≈ 0.623 µM) | MIC (Staphylococcus aureus [8]): > 64 µg/mL

Second part, led by results:

Row | IC50 [2] | Structure (SMILES) | MIC (Enterococcus faecium) | MIC (Staphylococcus aureus [1]) | MIC (Enterococcus faecalis [3]) | MIC (Staphylococcus aureus [4]) | also measured
19 | > 500 µM | CC(C)(C)c1cc(C(=O)Nc2ccc(Cl)c(Cl)c2)c(O)c(C(C)(C)C)c1 | – | – | – | – | –
20 | > 500 µM | Cc1cc(C(C#N)c2ccc(Cl)cc2)c(Cl)cc1NC(=O)c1cc(C(C)(C)C)cc(C(C)(C)C)c1O (stereo not drawn) | – | – | – | – | –
21 | 185 µM | O=C(Nc1ccc(Cl)cc1)c1cc(Cl)cc(Cl)c1O | – | – | – | – | –
22 | 9.5 µM | O=C(Nc1ccc(Cl)c(Cl)c1)c1cccc(O)c1O | 32 µg/mL (≈ 107 µM) | – | 8 µg/mL (≈ 26.8 µM) | 8 µg/mL (≈ 26.8 µM) | Activity (Enterococcus faecalis [10]): Active; MIC (Staphylococcus aureus [8]): 8 µg/mL (≈ 26.8 µM); AG80 (Enterococcus faecalis [5]): 48%
23 | > 500 µM | COc1cc(OC)c(O)c(C(=O)Nc2ccc(Cl)c(Cl)c2)c1 | – | – | – | – | –
24 | > 500 µM | COc1ccc(NC(=O)c2cc(Cl)cc(Cl)c2O)cc1 | – | – | – | – | –
25 | > 500 µM | O=C(Nc1ccc(Cl)c(Cl)c1)c1cc(Cl)ccc1O | – | – | – | – | –
26 | > 500 µM | O=C(Nc1ccc(Cl)c(Cl)c1)c1cc(C(F)(F)F)ccc1O | – | – | – | – | –
